Results of several laboratories.
Protocols differ between the studies behind these lines.
Target: Death-associated protein kinase 3 (DAPK3, Homo sapiens, UniProt O43293)

C#Cc1cccc(Nc2ncnc3cc(OCCOC)c(OCCOC)cc23)c1  remaining signal (cell-free assay; 0.5 µM): 95.4%
COc1cc(-c2cc(-c3ccc(N4CCNCC4)cc3)cnc2C)cc(OC)c1OC  inhibition (enzyme activity, inhibitor; 0.1 µM): 1%
Nc1ncnc2occ(-c3ccc(NC(=O)Nc4cc(C(F)(F)F)ccc4F)cc3)c12  remaining signal (cell-free assay, inhibitor; 20 µM): 7.9%
Cc1cc(NC(=O)c2cccc(S(F)(F)(F)(F)F)c2)cc(-n2ccn3nc(-c4cccnc4)cc23)c1  remaining binding (cell-free assay, competition with immobilised ligand; 1 µM): 100%
CC(C)(C)c1nc(-c2cccc(NS(=O)(=O)c3c(F)cccc3F)c2F)c(-c2ccnc(N)n2)s1  remaining activity (enzyme activity, inhibitor, radiometric; 1 µM): 54%
CC(C)(O)[C@H]1CC[C@H](Nc2ccc3ncc(-c4cccc(C(F)(F)F)c4)n3n2)CC1  remaining activity (enzyme activity, inhibitor; 1 µM): 120%
C[C@H](c1ccc(F)cc1)N(Cc1cccc(C(=O)O)c1)C(=O)c1cnc2ccccc2c1  remaining binding (cell-free assay, competition with immobilised ligand; 1 µM): 100%
Cc1ccc(Nc2nccc(N(C)c3ccc4c(C)n(C)nc4c3)n2)cc1S(N)(=O)=O  inhibition (enzyme activity, inhibitor; 10 µM): -2%
CNC(=O)c1cc(Oc2ccc(NC(=O)Nc3ccc(Cl)c(C(F)(F)F)c3)cc2)ccn1  remaining signal (cell-free assay; 0.5 µM): 92.9%
CCCS(=O)(=O)Nc1ccc(F)c(C(=O)c2c[nH]c3ncc(-c4ccc(Cl)cc4)cc23)c1F  inhibition (enzyme activity, inhibitor; 1 µM): < 10%
Cc1nc(C2CCN(C(=O)c3ccc(OC(F)(F)F)cc3N)CC2)c2ncc(N3CCN(C)CC3)cc2n1  remaining binding (cell-free assay, competition with immobilised ligand; 1 µM): 100%
Cc1cc(NC(=O)c2cccc3cc(-c4cccc5[nH]nc(N)c45)ccc23)ccc1F  activity vs control (enzyme activity, inhibitor; 0.1 µM): 105%
CCCOc1ccc(OC)c(F)c1C(=O)c1ccc(C(=O)N[C@@H]2CNC[C@H]2NC(=O)c2ccc3[nH]ncc3c2)cc1  remaining activity (enzyme activity, inhibitor; 10 µM): 40%
N#CCCc1ccc2c(c1)-c1[nH]c3ccc([N+](=O)[O-])cc3c1CC(=O)N2  remaining signal (cell-free assay; 0.5 µM): 99.3%
COc1cc2ncnc(Nc3ccc(Oc4ccccc4)cc3C)c2cc1OC  inhibition (enzyme activity, inhibitor; 1 µM): -4%
O=C(Nc1cccnn1)N1CCC(=Cc2cccc(Oc3ccc(C(F)(F)F)cn3)c2)CC1  remaining binding (cell-free assay, competition with immobilised ligand; 1 µM): 79%
COc1cc(Cl)c(C(=O)N[C@@H](CN[C@H]2CC[C@@H](N)CC2)Cc2ccc(C#N)cc2)cc1-c1ccc(CN[C@H](C)c2ccc(C)cc2)o1  remaining activity (enzyme activity, inhibitor; 1 µM): 89%
Oc1cccc(-c2nc(N3CCOCC3)c3oc4ncccc4c3n2)c1  remaining signal (cell-free assay; 0.5 µM): 93.1%
COc1cc(-c2cn(C3CCc4ccccc4N(CC(F)(F)F)C3=O)nn2)ccc1-n1ccc(C)n1 (stereo not shown)  remaining binding (cell-free assay, competition with immobilised ligand; 1 µM): 100%
CN1CC(Oc2cnc(C#N)cc2-c2ccn3nc(NC(=O)C4CC4)cc3c2)C1  inhibition (enzyme activity, inhibitor; 1 µM): 4%
Cc1sc(C(=O)NC2COC2)cc1-n1cc(NC(=O)Nc2c(F)cccc2Cl)cn1  remaining activity (enzyme activity, inhibitor; 10 µM): 101%
CCCCN(CCCC)C(=O)CN1C[C@H](c2cc(OC)c3c(c2)OCO3)[C@@H](C(=O)O)[C@@H]1CC(C)(C)CCC  remaining binding (cell-free assay, competition with immobilised ligand; 1 µM): 100%
